# Hits are enriched below; roughly 2.9% of the tested compounds scored in any of these assays.
# TAG inh: inhibitors of triacylglycerol accumulation | inhibition, % at 12.5 µM | 230,000 compounds, 0.66% hits | H9c2 cells, Nile Red lipid (TAG) fluorescence; cells loaded with 200 µM oleic acid;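 active = pattern-corrected inhibition of lipid staining of at least 50% with the nuclear-stain viability signal not falling by more than 50%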;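 also: 0% = DMSO wells and 100% = triacsin C control wells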
# iPSC survival up: hiPSC single-cell survival enhancement. ATPlite luminescence; 100% = ROCK inhibitor wells, 0% = DMSO. survival enhancement, % at 20 µM. 360,000 compounds, 0.044% hits. AID 602274; in the data active = survival enhancement above about 18%;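 also: cells exposed to compounds for 16 hours before the ATP read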
# PG9 binder: binds the HIV-1 gp120 antibody PG9; TR-FRET gp120-PG9 antibody binding; inhibition, % at 6.7 µM; 360,000 compounds, 0.43% hits; AID 624416; in the data active = inhibition above about 8.5%
# Rev-erbA mod: Rev-erb alpha (human) modulation; 370,000 compounds, 0.79% hits; Rev-erbα–FITC-DNA binding, fluorescence polarization, 90 min; activity, % at 10 µM; P20393;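 active = activity above about 14%, limit read from the data; passing the limit was not always enough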;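 also: 0% = DMSO wells with 35 nM protein and 100% = DMSO wells with 750 nM protein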
# Target sequence (P20393 whole entry, looked up): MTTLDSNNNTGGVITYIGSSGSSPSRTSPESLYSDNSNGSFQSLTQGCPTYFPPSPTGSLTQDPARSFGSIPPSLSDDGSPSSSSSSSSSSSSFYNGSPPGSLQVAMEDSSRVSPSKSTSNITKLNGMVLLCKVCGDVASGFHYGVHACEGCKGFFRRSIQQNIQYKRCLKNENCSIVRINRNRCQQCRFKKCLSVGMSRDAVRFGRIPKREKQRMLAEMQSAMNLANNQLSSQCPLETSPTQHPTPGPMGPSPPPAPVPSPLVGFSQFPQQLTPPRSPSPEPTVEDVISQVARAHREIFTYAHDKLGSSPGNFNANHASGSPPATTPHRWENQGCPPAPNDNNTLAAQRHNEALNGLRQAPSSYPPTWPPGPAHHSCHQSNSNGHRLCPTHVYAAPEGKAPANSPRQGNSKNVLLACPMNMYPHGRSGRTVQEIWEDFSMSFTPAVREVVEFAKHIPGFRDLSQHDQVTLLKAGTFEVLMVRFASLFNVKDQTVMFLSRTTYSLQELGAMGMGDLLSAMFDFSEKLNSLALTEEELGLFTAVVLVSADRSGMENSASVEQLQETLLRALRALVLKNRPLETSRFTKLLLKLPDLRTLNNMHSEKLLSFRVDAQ
# MIN6 prolif-1: MIN6 beta-cell proliferation induction. MIN6 cells proliferation, ATPlite luminescence, 48 h; cells starved in 0.2% serum; 100% = growth in 10% serum. proliferation, % at 10 µM. 330,000 compounds, 0.29% hits. AID 2380;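 active = compounds whose signal lies at least 3.5 SD above the mean of all wells on their plate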;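 also: 0% = DMSO-treated cells in low-serum medium and 100% = 10% serum control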
# T cruzi repl: blocks replication of Trypanosoma cruzi; 300,000 compounds, 1.4% hits; T. cruzi beta-gal in NIH3T3, luminescence, 90 h; inhibition, % (no concentration beside the values);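 active = mean inhibition across valid replicates above about 55%, limit read from the data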;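 also: signal also drops with host cell toxicity which is not excluded here; 0% = plate median of DMSO wells and 100% = zero luminescence signal; higher percent means less beta-gal luminescence so fewer parasites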
#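 System: NIH/3T3 fibroblasts plus reporter T. cruzi. Medium: DMEM plus 2% FBS. Probe or stimulus: 5000 reporter trypomastigotes per well. Compound: single 50 nL compound addition per well in DMSO. Incubation: co-culture of at least 90 h after 3 h attachment. Detection: GalScreen β-gal luminescence, detergent lysis, 60 min. Evaluation: parasite load inhibition, %.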
# MIN6 prolif-2: MIN6 beta-cell replication induction, confirmed; shares compounds with MIN6 prolif-1; MIN6 beta-cell proliferation, ATPlite luminescence, 48 h; cells kept in 0.2% serum; scaled between 0.2% and 10% serum; proliferation increase, % at 50 µM; 920 tested, under 10 active; AID 463095;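 active = proliferation increase above 40% at any of the four tested concentrations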
# Numbers without * were called inactive; · = no result shown.
SMILES,TAG inh,iPSC survival up,PG9 binder,Rev-erbA mod,MIN6 prolif-1,T cruzi repl,MIN6 prolif-2
CCOC(=O)/C(C(=O)Nc1ccccc1Br)=C1/NC(C)(C)Cc2ccccc21,·,-2,-2,-4,0.0*,2,-6
CCN(CC)c1cnn(C/C(=N\OC)c2ccc(Cl)cc2)c(=O)c1Br,-9,0,0,-3,7.5*,18,-6
COc1ccc(CCNC(=O)CCN2C(=O)c3cccc4cccc(c34)C2=O)cc1OC,·,-1,-1,-3,7.9*,13,0
O=C(N/C(=C\c1ccccc1)C(=O)N1CCCCCC1)c1ccccc1,·,0,-2,-2,1,6,·
O=[N+]([O-])c1ccc(N2CCOCC2)cc1SCc1ccco1,·,6,-1,-3,0.0*,-12,2
O=c1c(S(=O)(=O)c2ccc(Cl)cc2)cn(Cc2cccc(F)c2)c2ccc(F)cc12,·,1,2,-4,-4,20,·
O=C(Nc1ccccc1F)NC1CCCc2ccccc21 (stereo unspecified),-3,0,-1,-2,7.2*,3,-5
CSc1sc(C(=O)N2CCCCC2)c(-c2cccs2)c1C#N,-12,2,-1,-2,6.9*,10,-4
CC(=O)Nc1nc(-c2ccc(-c3ccccc3)cc2)cs1,26,-2,1,13,·,·,·
CNc1nc(Nc2ccccc2)nc(OCC(F)(F)F)n1,1,0,-3,-2,7.0*,-15,1
CC1CCC(n2c(=S)[nH]c3ccccc3c2=O)CC1 (stereo unspecified),19,0,0,10,11*,11,-4
CN1CCN(c2nc(C#N)cc(-c3ccccc3)n2)CC1,22,0,-2,0,9.8*,19,-5
CCN(c1ccc(NC(=O)COC(=O)c2cc3ccccc3oc2=O)cc1)C(C)C,·,0,-3,0,-2,-8,·
O=C(NCc1ccc2c(c1)OCO2)c1ccc2snnc2c1,1,-2,3,0,8.2*,21,0
Cc1cc(C(=O)CSc2nnc(-c3ccccc3)n2-c2ccccc2)c(C)n1-c1ncn[nH]1,0,2,3,0,6.9*,10,-4
COC(=O)c1ccc(Cn2ccc3ccc(-c4ccc5ccn(Cc6ccc(C(=O)OC)cc6)c5c4)cc32)cc1,·,·,·,22,·,·,·
C=CCOc1cccc(C2/C(=C(/O)c3ccc(C)cc3)C(=O)C(=O)N2CCN2CCOCC2)c1 (stereo unspecified),2,3,-2,2,-1,0,·
Cc1ccc(S(=O)(=O)N2CCOCC2)cc1NC(=O)c1cc2ccccc2oc1=O,4,4,-2,1,5,·,·
CCn1c2ccccc2c2cc(NC(=O)CSc3nnc(-c4cccc(C)c4)o3)ccc21,22,-2,1,6,-6,-3,·
COc1ccc(NC(=S)NCC2CCCO2)c(C)c1 (stereo unspecified),·,-1,-4,0,0,-8,·
CC(=O)N1CCC(N(CCN2CCOCC2)C(=S)Nc2ccc(C)c(C)c2)CC1,5,0,1,0,-1,1,·
COc1ccc(-c2cc(C(F)(F)F)c3c(N)c(C(=O)NCCSC)sc3n2)cc1,4,0,3,-4,-3,6,·
COCCn1c(SCC(=O)c2ccccc2)nc2ccccc2c1=O,·,0,-3,1,7.8*,21,-6
COc1ccc(CCNCc2c(OC)ccc3ccccc23)cc1OC,·,0,0,2,-1,6,·
COc1cc(Cl)ccc1OCc1cc(C(=O)N2C[C@H]3CC[C@H]2C3)no1,23,0,0,-8,4,1,·
SMILES,TAG inh,iPSC survival up,PG9 binder,Rev-erbA mod,MIN6 prolif-1,T cruzi repl,MIN6 prolif-2
Cc1ccc(S(=O)(=O)N2CCN(C(=O)c3nn(C(C)C)c(=O)c4ccccc34)CC2)cc1C,4,1,-3,1,5.4*,17,-5
Cc1ccc(C(=O)N/C(=C/c2cccnc2)C(=O)NCc2ccco2)cc1,·,3,1,2,4.7*,-30,-1
CCOc1ccc(-n2c(SC(C)C)nc3c(c2=O)SCC3)cc1,0,-2,-1,5,-2,15,·
S=c1[nH]nc(COc2ccc(Cl)cc2)n1-c1ccc(Cl)cc1,-4,0,-1,-1,-5,17,·
CCOC(=O)c1c(C)c2c(=O)[nH]cnc2n1-c1ccccc1,·,0,1,11,9.8*,-7,12
COc1ccc(/C=C2\SC(=O)N(CC(=O)Nc3cccnc3)C2=O)cc1OC,·,-2,-3,8,-4,37,·
O=C(c1ccc(N2CCOCC2)c([N+](=O)[O-])c1)N1CCN(Cc2ccccc2)CC1,·,0,-1,-1,5.8*,9,-2
CCc1nc(SCC(=O)N2CCCc3ccccc32)c2oc3ccccc3c2n1,4,0,0,-5,15*,29,-6
Cc1cc(C(=O)N(C)Cc2ccc(Br)cc2)no1,7,4,0,1,-2,-7,·
Cc1[nH]c2ccc(C(=O)OC(C)C(=O)NC3CCCCC3C)cc2c1C (stereo unspecified),2,1,1,-6,13*,·,-6
COc1ccccc1NC(=O)C1CCCN(S(=O)(=O)c2ccc3[nH]c(=O)ccc3c2)C1 (stereo unspecified),6,-2,0,-2,-2,0,·
O=C1NC2(CCCCC2)C(=O)N1c1ccc(Cl)cc1,·,0,0,6,8.4*,-23,2
Cc1c(N=C2NC(=O)/C(=C/c3ccc(O)cc3)S2)c(=O)n(-c2ccccc2)n1C,·,-1,-3,1,4.4*,8,-2
c1cncc(-c2nc(N3CCOCC3)c3ccccc3n2)c1,·,-2,·,·,4.8*,14,2
COc1ccc(OC)c(NC(=O)c2ccccc2NS(=O)(=O)c2cccc3cccnc23)c1,1,-1,0,-6,5.4*,0,-5
O=C(/C=C/c1nc2ccccc2s1)N1CCCCCC1,-5,-3,0,5,-2,9,·
CC(C)C[C@H](NC(=O)NCc1ccc(Cl)cc1)C(=O)O,·,2,1,-3,10*,-7,-2
O=C(CN(Cc1ccccc1Cl)C(=O)c1csnn1)NCCc1ccccc1,·,1,-3,9,6.0*,6,-4
CC(C)CC1=NC(C(F)(F)F)(C(F)(F)F)c2c(n(CC(C)C)c(=O)[nH]c2=O)N1,-5,-1,1,0,6.6*,4,0
O=C(NCC(=O)N1CCCC(C(F)(F)F)C1)c1ccco1 (stereo unspecified),3,2,1,0,12*,·,1
Cc1cc(N)n2nc(C)c(-c3ccc(Cl)cc3)c2n1,14,-1,0,·,-1,2,·
CC(NS(=O)(=O)/C=C/c1ccccc1)c1ccccc1 (stereo unspecified),-26,2,-3,-7,-3,-1,·
